Measurements: ChEMBL document CHEMBL3808334, “Synthesis and in vitro evaluation of novel triazine analogues as anticancer agents and their interaction studies with bovine serum albumin” (Eur J Med Chem, 2016)

How the values were obtained:
[1] = system: A498; assay: Growth inhibition of human A498 cells assessed as cell growth at 10 uM incubated for 48 hrs by sulforhodamine B assay; format: functional; conditions: A498, 48 h, read-out: Activity
Summary of the method: (§1)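 One-dose screen at 10 µM final. Cells are plated at 5,000–40,000 per well according to doubling time and preincubated 24 h at 37 °C, 5% CO₂. Compound (DMSO stock diluted in medium with 50 µg/ml gentamicin) is then added for 48 h. Growth percent is read by sulforhodamine B staining, absorbance at 515 nm.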

[2] = system: EKVX; assay: Growth inhibition of human EKVX cells assessed as cell growth at 10 uM incubated for 48 hrs by sulforhodamine B assay; format: functional; conditions: read-out: Activity
Summary of the method: (§2)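 Primary screen at one dose (10 µM) across 60 human cancer cell lines. Readout was growth percent relative to untreated control and time-zero.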

[3] = Growth inhibition of human DU145 cells assessed as cell growth at 10 uM incubated for 48 hrs by sulforhodamine B assay; format: functional; conditions: DU-145, 48 h, read-out: Activity; summary of the method: as §2
[4] = system: SN12C; assay: Growth inhibition of human SN12C cells incubated for 48 hrs by sulforhodamine B assay; format: functional; conditions: for CC50: read-out: pLC50 (the source's name) (converted)
Summary of the method: (§3)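 Cells were plated at 5,000–40,000 per well according to doubling time and preincubated 24 h at 37 °C in 5% CO2; time-zero plates were then TCA-fixed. Five concentrations (10-fold or ½-log dilutions, DMSO stock) were incubated 48 h. Cells were TCA-fixed, stained with 0.4% SRB and read at 515 nm. GI50 was taken where [(Ti−Tz)/(C−Tz)]×100 = 50.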

[5] = system: KM12; assay: Growth inhibition of human KM12 cells assessed as cell growth at 10^-7 M incubated for 48 hrs by sulforhodamine B assay; format: functional; conditions: KM12, 48 h, read-out: Activity
[6] = Growth inhibition of human OVCAR5 cells assessed as cell growth at 10^-7 M incubated for 48 hrs by sulforhodamine B assay; format: functional; conditions: OVCAR-5, 48 h, read-out: Activity
[7] = system: NCI/ADR-RES; assay: Growth inhibition of human NCI/ADR-RES cells assessed as cell growth at 10^-7 M incubated for 48 hrs by sulforhodamine B assay; format: functional; conditions: read-out: Activity
[8] = system: NCI-H522; assay: Growth inhibition of human NCI-H522 cells assessed as cell growth at 10^-8 M incubated for 48 hrs by sulforhodamine B assay; format: functional; conditions: NCI-H522, 48 h, read-out: Activity
[9] = Growth inhibition of human PC3 cells incubated for 48 hrs by sulforhodamine B assay; format: functional; conditions: PC-3, 48 h; summary of the method: as §3
[10] = Growth inhibition of human OVCAR3 cells assessed as cell growth at 10^-5 M incubated for 48 hrs by sulforhodamine B assay; format: functional; conditions: OVCAR-3, 48 h, read-out: Activity
[11] = Growth inhibition of human SNB19 cells assessed as cell growth at 10^-7 M incubated for 48 hrs by sulforhodamine B assay; format: functional; conditions: SNB-19, 48 h, read-out: Activity
[12] = molecular target: Albumin (Bos taurus, UniProt P02769); assay: Binding affinity to bovine serum albumin assessed as hyperchromicity in absorption spectra up to 20 uM after 5 mins by UV-visible spectroscopic analysis relative to control; format: ADME; conditions: cattle, isolated protein
Summary of the method: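 UV-visible absorption titration of 10 µM BSA in 0.1 M phosphate buffer pH 7.4 with increasing compound, 0–20 µM. Compounds diluted from DMSO stocks into buffer. Spectra recorded 200–800 nm in a 1 cm quartz cell at 300 K after 5 min equilibration. The BSA band is at 279 nm; changes are compared with BSA alone.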

[13] = Growth inhibition of human UACC257 cells assessed as cell growth at 10 uM incubated for 48 hrs by sulforhodamine B assay; format: functional; conditions: UACC-257, 48 h, read-out: Activity
[14] = Growth inhibition of human HCT116 cells assessed as cell growth at 10^-8 M incubated for 48 hrs by sulforhodamine B assay; format: functional; conditions: HCT-116, 48 h, read-out: Activity
Summary of the method: (§4)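 Cells seeded at 5,000–40,000/well according to doubling time and preincubated 24 h at 37 °C, 5% CO2. Time-zero plates were TCA-fixed. DMSO concentrate was diluted in medium with 50 µg/ml gentamicin to give five concentrations (10-fold or ½ log steps), then exposed 48 h. Cells were TCA-fixed, stained with 0.4% SRB and read at 515 nm. Percent growth was taken against time-zero and control; GI50, TGI and LC50 derived.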

[15] = Growth inhibition of human Caki1 cells assessed as cell growth at 10^-4 M incubated for 48 hrs by sulforhodamine B assay; format: functional; conditions: CAKI-1, 48 h, read-out: Activity; summary of the method: as §4
[16] = Growth inhibition of human OVCAR8 cells assessed as cell growth at 10^-5 M incubated for 48 hrs by sulforhodamine B assay; format: functional; conditions: OVCAR-8, 48 h, read-out: Activity
[17] = Growth inhibition of human Caki1 cells assessed as cell growth at 10^-7 M incubated for 48 hrs by sulforhodamine B assay; format: functional; conditions: CAKI-1, 48 h, read-out: Activity; summary of the method: as §4
[18] = system: NCI-H226; assay: Growth inhibition of human NCI-H226 cells assessed as cell growth at 10 uM incubated for 48 hrs by sulforhodamine B assay; format: functional; conditions: NCI-H226, 48 h, read-out: Activity
[19] = system: M14; assay: Growth inhibition of human M14 cells assessed as cell growth at 10^-7 M incubated for 48 hrs by sulforhodamine B assay; format: functional; conditions: M14, 48 h, read-out: Activity
[20] = system: K562; assay: Growth inhibition of human K562 cells assessed as cell growth at 10 uM incubated for 48 hrs by sulforhodamine B assay; format: functional; conditions: K562, 48 h, read-out: Activity
[21] = system: U-251; assay: Growth inhibition of human U251 cells assessed as cell growth at 10^-7 M incubated for 48 hrs by sulforhodamine B assay; format: functional; conditions: U-251, 48 h, read-out: Activity
[22] = Growth inhibition of human BT549 cells assessed as cell growth at 10 uM incubated for 48 hrs by sulforhodamine B assay; format: functional; conditions: BT-549, 48 h, read-out: Activity; summary of the method: as §1
[23] = Growth inhibition of human SW620 cells assessed as cell growth at 10^-4 M incubated for 48 hrs by sulforhodamine B assay; format: functional; conditions: SW-620, 48 h, read-out: Activity
[24] = Growth inhibition of human OVCAR3 cells incubated for 48 hrs by sulforhodamine B assay; format: functional; conditions: OVCAR-3, 48 h; summary of the method: as §3
[25] = read-out: LC50 (the source's name)
[26] = read-out: pLC50 (the source's name) (converted)

Chain of Albumin (P02769 whole entry): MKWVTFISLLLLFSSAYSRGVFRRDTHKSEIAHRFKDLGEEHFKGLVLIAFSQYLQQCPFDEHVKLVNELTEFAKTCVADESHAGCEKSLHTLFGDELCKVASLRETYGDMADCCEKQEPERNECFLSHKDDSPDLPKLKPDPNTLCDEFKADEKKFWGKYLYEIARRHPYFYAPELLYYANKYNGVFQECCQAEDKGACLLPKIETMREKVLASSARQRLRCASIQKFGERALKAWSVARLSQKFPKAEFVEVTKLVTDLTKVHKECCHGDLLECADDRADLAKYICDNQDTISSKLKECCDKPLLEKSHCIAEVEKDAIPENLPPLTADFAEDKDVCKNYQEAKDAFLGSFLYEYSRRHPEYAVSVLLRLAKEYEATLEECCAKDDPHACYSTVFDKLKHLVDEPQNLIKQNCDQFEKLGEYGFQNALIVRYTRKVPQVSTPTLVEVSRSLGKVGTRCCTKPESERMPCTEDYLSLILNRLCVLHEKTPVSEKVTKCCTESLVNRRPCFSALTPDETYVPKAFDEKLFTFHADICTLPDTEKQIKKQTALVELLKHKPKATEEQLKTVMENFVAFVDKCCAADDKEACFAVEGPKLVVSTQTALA

Row | SMILES | growth at 10 µM [1] | growth at 10 µM [2] | growth at 10 µM [3] | GI50 ([4]; read-out: GI50) | TGI ([4]; read-out: TGI) | GI50 ([4]; read-out: pGI50 (converted)) | TGI ([4]; read-out: pTGI (converted)) | growth at 0.1 µM [5] | growth at 0.1 µM [6] | growth at 0.1 µM [7] | growth at 0.01 µM [8] | GI50 ([9]; read-out: GI50) | TGI ([9]; read-out: TGI) | GI50 ([9]; read-out: pGI50 (converted)) | TGI ([9]; read-out: pTGI (converted)) | growth at 10 µM [10] | growth at 0.1 µM [11] | Activity [12] | growth at 10 µM [13] | growth at 0.01 µM [14] | also measured
1 | Fc1ccc(-c2nc(Nc3ccc(-c4nc5ccccc5[nH]4)cc3)nc(N3CCOCC3)n2)cc1 | -32.1% | 7.91% | 38.5% | 3.19 µM | 23 µM | 3.16 µM | 22.9 µM | 98% | 83% | 95% | 96% | 2.39 µM | 6.66 µM | 2.4 µM | 6.61 µM | -61% | 97% | 86.8% | -27.6% | 90% | LC50 (50% lethal concentration) [4]: > 100 µM; CC50 [4]: > 100 µM; CC50 [9, 25]: > 100 µM; CC50 [9, 26]: > 100 µM; growth at 100 µM [15]: -29%; growth at 10 µM [16]: 2%; growth at 0.1 µM [17]: 97%; growth at 10 µM [18]: 17.1%; growth at 0.1 µM [19]: 99%; growth at 10 µM [20]: -22%; growth at 0.1 µM [21]: 102%; growth at 10 µM [22]: 5.16%; growth at 100 µM [23]: -44%; GI50 ([24]; read-out: GI50): 1.82 µM; TGI ([24]; read-out: TGI): 3.91 µM; GI50 ([24]; read-out: pGI50 (converted)): 1.82 µM; TGI ([24]; read-out: pTGI (converted)): 3.89 µM
2 | c1ccc(-c2nc(Nc3ccc(-c4nc5ccccc5[nH]4)cc3)nc(N3CCOCC3)n2)cc1 | -83.4% | -66.9% | -27.8% | 1.74 µM | 3.83 µM | 1.74 µM | 3.8 µM | 97% | 99% | 95% | 100% | 1.8 µM | 3.64 µM | 1.82 µM | 3.63 µM | -90% | 95% | 72.27% | -56.4% | 99% | LC50 (50% lethal concentration) [4]: 8.47 µM; CC50 [4]: 8.51 µM; CC50 [9, 25]: 7.37 µM; CC50 [9, 26]: 7.41 µM; growth at 100 µM [15]: -100%; growth at 10 µM [16]: -78%; growth at 0.1 µM [17]: 86%; growth at 10 µM [18]: -19.3%; growth at 0.1 µM [19]: 103%; growth at 10 µM [20]: -30.1%; growth at 0.1 µM [21]: 110%; growth at 10 µM [22]: 33.6%; growth at 100 µM [23]: -84%; GI50 ([24]; read-out: GI50): 1.52 µM; CC50 [24, 25]: 5.83 µM; TGI ([24]; read-out: TGI): 2.98 µM; GI50 ([24]; read-out: pGI50 (converted)): 1.51 µM; CC50 [24, 26]: 5.89 µM; TGI ([24]; read-out: pTGI (converted)): 2.95 µM
3 | Clc1ccc(-c2nc(Nc3ccc(-c4nc5ccccc5[nH]4)cc3)nc(N3CCOCC3)n2)cc1 | -81.5% | -91.3% | -94% | 0.851 µM | 2.39 µM | 0.851 µM | 2.4 µM | 97% | 92% | 101% | 100% | 0.376 µM | 1.33 µM | 0.38 µM | 1.32 µM | -93% | 95% | 97.67% | -82.5% | 99% | growth at 100 µM [15]: -68%; growth at 10 µM [16]: -79%; growth at 0.1 µM [17]: 93%; growth at 10 µM [18]: -64.5%; growth at 0.1 µM [19]: 93%; growth at 10 µM [20]: -100%; growth at 0.1 µM [21]: 103%; growth at 10 µM [22]: -73.6%; growth at 100 µM [23]: -63%; GI50 ([24]; read-out: GI50): 0.374 µM; CC50 [24, 25]: 3.99 µM; TGI ([24]; read-out: TGI): 1.37 µM; GI50 ([24]; read-out: pGI50 (converted)): 0.372 µM; CC50 [24, 26]: 3.98 µM; TGI ([24]; read-out: pTGI (converted)): 1.38 µM
4 | c1ccc2[nH]c(-c3ccc(Nc4nc(N5CCCCC5)nc(N5CCOCC5)n4)cc3)nc2c1 | -28.6% | 27.7% | 39% | 5.4 µM | 53.2 µM | 5.37 µM | 53.7 µM | 103% | 100% | 98% | 89% | 3.05 µM | 9.13 µM | 3.02 µM | 9.12 µM | -25% | 98% | 72.31% | -19.3% | 100% | LC50 (50% lethal concentration) [4]: > 100 µM; CC50 [4]: > 100 µM; CC50 [9, 25]: > 100 µM; CC50 [9, 26]: > 100 µM; growth at 100 µM [15]: -32%; growth at 10 µM [16]: 9%; growth at 0.1 µM [17]: 86%; growth at 10 µM [18]: 32.7%; growth at 0.1 µM [19]: 95%; growth at 10 µM [20]: -6.74%; growth at 0.1 µM [21]: 97%; growth at 10 µM [22]: 23.1%; growth at 100 µM [23]: -53%; GI50 ([24]; read-out: GI50): 2.4 µM; CC50 [24, 25]: > 100 µM; TGI ([24]; read-out: TGI): 6.19 µM; GI50 ([24]; read-out: pGI50 (converted)): 2.4 µM; CC50 [24, 26]: > 100 µM; TGI ([24]; read-out: pTGI (converted)): 6.17 µM
